Values after ≈ are worked out from the molar mass of the structure shown.
Assays:
Staphylococcus aureus [1] = experiment: Antibacterial activity against methicillin-resistant Staphylococcus aureus ATCC 700699 after 24 hrs by microdilution method; format: functional; conditions: ATCC700699, 24 h
Summary of the method: (§1)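 Broth microdilution; MIC read as the lowest compound concentration that prevents visible bacterial growth after incubation at 37 °C for 18–24 h, and expressed in μg/mL.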

[2] = Inhibition of Staphylococcus aureus topoisomerase 4 Ser80Phe mutant-mediated decatenation of kDNA after 30 mins by gel electrophoresis assay
[3] = Inhibition of wild-type Staphylococcus aureus topoisomerase 4-mediated decatenation of kDNA after 30 mins by gel electrophoresis assay
DNA gyrase = DNA gyrase (Staphylococcus aureus, UniProt P0A0K8+P20831); experiment: Inhibition of wild-type Staphylococcus aureus DNA gyrase assessed as inhibition of supercoiling of pBR322 DNA after 60 min by gel electrophoresis assay; format: protein-complex assay
Staphylococcus aureus [4] = experiment: Antibacterial activity against methicillin- and quinolone-resistant Staphylococcus aureus ATCC700699 after 24 hrs by microdilution method; format: functional; conditions: ATCC700699, 24 h; summary of the method: as §1
Staphylococcus aureus [5] = experiment: Antibacterial activity against methicillin-sensitive Staphylococcus aureus ATCC 29213 after 24 hrs by microdilution method; format: functional; conditions: ATCC 29213, 24 h
Summary of the method: (§2)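 MIC taken as the lowest concentration with no visible bacterial growth after 18-24 h at 37 °C, given in μg/mL; modal value of multiple experiments.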

DNA gyrase subunit A = DNA gyrase subunit A (Staphylococcus aureus, UniProt P20831, S84L); experiment: Inhibition of Staphylococcus aureus DNA gyrase Ser84Leu mutant assessed as inhibition of supercoiling of pBR322 DNA after 60 min by gel electrophoresis assay
Escherichia coli = experiment: Antibacterial activity against Escherichia coli ATCC25922 after 24 hrs by microdilution method; format: functional; conditions: ATCC25922, 24 h; summary of the method: as §2
[6] = Cytotoxicity against human Hep2 cells after 72 hrs by alamar blue assay; format: cell-based; conditions: HEp-2 cells
[7] = tested on: DNA gyrase subunit A (Staphylococcus aureus), P20831 [S84L]; experiment: Ratio of ciprofloxacin IC50 to compound IC50 for Staphylococcus aureus DNA gyrase Ser84Leu mutant
Staphylococcus aureus [8] = experiment: Ratio of levofloxacin MIC to compound MIC for methicillin-resistant Staphylococcus aureus clinical isolate; format: functional
Staphylococcus aureus [9] = experiment: Antibacterial activity against methicillin-resistant Staphylococcus aureus clinical isolate after 24 hrs by microdilution method; format: functional; summary of the method: as §1
Staphylococcus aureus [10] = experiment: Ratio of ciprofloxacin IC50 to compound IC50 for Staphylococcus aureus topoisomerase 4 Ser80Phe mutant
Staphylococcus aureus [11] = experiment: Ratio of vancomycin MIC to compound MIC for methicillin-resistant Staphylococcus aureus clinical isolate; format: functional
[12] = target: DNA gyrase (Staphylococcus aureus) (UniProt P0A0K8+P20831); experiment: Ratio of ciprofloxacin IC50 to compound IC50 for wild-type Staphylococcus aureus DNA gyrase; format: protein-complex assay
Staphylococcus aureus [13] = experiment: Ratio of ciprofloxacin IC50 to compound IC50 for wild-type Staphylococcus aureus topoisomerase 4

Row | Compound | MIC (Staphylococcus aureus [1]) [µg/mL] | IC50 [2] [µM] | IC50 [3] [µM] | IC50 (DNA gyrase) [µM] | MIC (Staphylococcus aureus [4]) [µg/mL] | MIC (Staphylococcus aureus [5]) [µg/mL] | IC50 (DNA gyrase subunit A) [µM] | MIC (Escherichia coli) [µg/mL] | CC50 at 72 h [6] [µM] | Ratio [7] | Ratio (Staphylococcus aureus [8]) | MIC50 (Staphylococcus aureus [9]) [µg/mL] | MIC90 (Staphylococcus aureus [9]) [µg/mL] | Ratio (Staphylococcus aureus [10]) | Ratio (Staphylococcus aureus [11]) | MIC (Staphylococcus aureus [9]) [µg/mL] | Ratio IC50 [12] | Ratio IC50 (Staphylococcus aureus [13])
1 | COc1c(N2CC[C@@H](C(C)(C)N)C2)c(F)cc2c(=O)c3c(=O)[nH]sc3n(C3CC3)c12 | 0.06 (≈ 0.139 µM) | 0.6 | 0.12 | 0.68 | 0.06 (≈ 0.139 µM) | 0.004 (≈ 0.00925 µM) | 4.2 | 0.06 (≈ 0.139 µM) | 9 | > 48 | 256 | 0.06 (≈ 0.139 µM) | 0.25 (≈ 0.578 µM) | 95 | 4 |  |  | 
2 | CC(=O)NC[C@H]1CN(c2ccc(N3CCOCC3)c(F)c2)C(=O)O1 [LINEZOLID] |  |  |  |  |  |  |  |  |  |  |  | 1 (≈ 2.96 µM) | 2 (≈ 5.93 µM) |  |  | 1 (≈ 2.96 µM) |  | 
3 | Cc1onc(-c2ccccc2)c1C(=O)N[C@@H]1C(=O)N2[C@@H]1SC(C)(C)[C@@H]2C(=O)O [OXACILLIN] |  |  |  |  |  |  |  |  |  |  |  | > 16 | > 16 |  |  |  |  | 
4 | O=C(O)c1cn(C2CC2)c2cc(N3CCNCC3)c(F)cc2c1=O [CIPROFLOXACIN] | 32 (≈ 96.6 µM) | 57 | 3 |  | 32 (≈ 96.6 µM) | 0.25 (≈ 0.754 µM) |  |  | > 100 |  |  |  |  |  |  |  |  | 
5 | CO/N=C1\CN(c2nc3c(cc2F)c(=O)c(C(=O)O)cn3C2CC2)CC1CN (stereo unspecified) [GEMIFLOXACIN] | 2 (≈ 5.14 µM) | 9.8 | 0.4 |  |  | 0.03 (≈ 0.077 µM) | > 200 | 4 (≈ 10.3 µM) |  |  |  |  |  |  |  |  |  | 
6 | CN[C@@H](C)[C@@H]1CCN(c2c(F)cc3c(=O)c4c(=O)[nH]sc4n(C4CC4)c3c2OC)C1 (mixture of isomers) | 0.25 | 1.16 | 0.11 | 1.1 | 0.25 | 0.008 | 18.7 | 0.03 | 12 |  |  |  |  |  |  |  |  | 
7 | CN[C@H](CC(C)C)C(=O)N[C@H]1C(=O)N[C@@H](CC(N)=O)C(=O)N[C@H]2C(=O)N[C@H]3C(=O)N[C@H](C(=O)N[C@H](C(=O)O)c4cc(O)cc(O)c4-c4cc3ccc4O)[C@H](O)c3ccc(c(Cl)c3)Oc3cc2cc(c3O[C@@H]2O[C@H](CO)[C@@H](O)[C@H](O)[C@H]2O[C@H]2C[C@](C)(N)[C@H](O)[C@H](C)O2)Oc2ccc(cc2Cl)[C@H]1O [VANCOMYCIN] |  |  |  |  |  |  |  |  |  |  |  | 1 (≈ 0.69 µM) | 1 (≈ 0.69 µM) |  |  |  |  | 
8 | COc1c(N2C[C@@H]3CCCN[C@@H]3C2)c(F)cc2c(=O)c(C(=O)O)cn(C3CC3)c12 [MOXIFLOXACIN] | 2 (≈ 4.98 µM) | 11.9 | 1 |  | 4 (≈ 9.96 µM) | 0.06 (≈ 0.149 µM) |  | 0.03 (≈ 0.0747 µM) | > 100 |  |  |  |  |  |  |  |  | 
9 | C[C@H]1COc2c(N3CCN(C)CC3)c(F)cc3c(=O)c(C(=O)O)cn1c23.C[C@H]1COc2c(N3CCN(C)CC3)c(F)cc3c(=O)c(C(=O)O)cn1c23.O [LEVOFLOXACIN] |  |  |  |  |  |  |  |  |  |  |  | 16 | > 16 |  |  |  |  | 
10 | COc1c(N2CC[C@@H]([C@H](C)N)C2)c(F)cc2c(=O)c3c(=O)[nH]sc3n(C3CC3)c12 (mixture of isomers) | 0.06 | 0.47 | 0.04 | 0.68 | 0.06 | 0.002 | 3.2 | 0.008 | 6 | > 62 |  | 0.06 | 0.5 | 121 |  |  | 91 | 75
11 | COc1c(N2CC[C@@H]([C@H](C)NCCF)C2)c(F)cc2c(=O)c3c(=O)[nH]sc3n(C3CC3)c12 (mixture of isomers) | 0.13 | 0.66 | 0.06 | 1.32 | 0.13 | 0.002 | 12 | 0.06 | 73 |  |  |  |  |  |  |  |  | 

Source: ChEMBL document CHEMBL1772978, “Exploration of the activity of 7-pyrrolidino-8-methoxyisothiazoloquinolones against methicillin-resistant Staphylococcus aureus (MRSA)” (J Med Chem, 2011)
